Hits are enriched below; roughly 4.3% of the tested compounds scored in any of these assays.
MC4R antagonist: human MC4R antagonism in cAMP assay; MC4R-expressing cells, MTII-stimulated cAMP, LANCE TR-FRET; P32245; 0.48% of 360,000 active; inhibition, % at 6.5 µM;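 active = inhibition above its plate's cutoff, the mean of tested wells on that plate plus 3 SD, cut at about 29% in these data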;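 note: 0% = Melanotan II alone and 100% = Melanotan II plus saturating MCL0020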
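Test system: U2OS cells stably expressing human melanocortin 4 receptor (MC4R); also added: Melanotan II challenge; compound: 6.5 µM single dose; timing: 30-min compound preincubation, 1-h Melanotan II challenge, 1-h detection, room temperature; signal: Eu-cAMP/anti-cAMP TR-FRET, emission 671 nm; repeats: one well per compound, no replicates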
MC4R barr agon: agonists of human melanocortin 4 receptor (MC4R) beta-arrestin; U2OS MC4R beta-arrestin complementation, luminescence; percent of melanotan II response, DMSO zero; 0.98% of 360,000 active; activation, % at 8.9 µM; AID 540308; P32245;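 active = activation above a per-plate cutoff, the mean activation of sample wells on that plate plus 3 SD, cut at about 8% in these data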
TAAR1 ag: human TAAR1 agonism. Q96RJ0. CHO RD-HGA16 TAAR1, Fluo-8 calcium fluorescence; vehicle wells 0%, saturating PEA agonist 100%. activation, % at 3 µM. 0.99% of 360,000 active;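 active = activation above the mean activation of all test compounds in the run plus 3 SD, cut at about 38% in these data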
Target sequence (Q96RJ0 whole entry, looked up): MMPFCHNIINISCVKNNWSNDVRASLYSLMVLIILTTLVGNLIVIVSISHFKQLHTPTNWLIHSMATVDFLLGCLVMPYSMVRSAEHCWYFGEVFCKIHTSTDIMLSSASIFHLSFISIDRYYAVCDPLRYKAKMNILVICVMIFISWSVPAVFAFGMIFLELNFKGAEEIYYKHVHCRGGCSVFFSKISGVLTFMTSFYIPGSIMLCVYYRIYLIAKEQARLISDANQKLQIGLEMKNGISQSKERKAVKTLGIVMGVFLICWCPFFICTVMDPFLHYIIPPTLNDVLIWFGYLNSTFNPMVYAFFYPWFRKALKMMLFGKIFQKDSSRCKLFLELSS
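System: CHO-derived RD-HGA16 cells with stable Gα16 and human TAAR1 / Times: 17-24 h plating, Fluo-8 75 min 37 °C, 30 min RT / Technique: calcium-sensitive Fluo-8 signal, excitation 470-495, emission 515-575 nm / Measure: % activation relative to PEA EC100 response / Benchmarks: DMSO and PEA EC100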
HTR2A ag: agonists of mouse serotonin 5-HT2A receptor (HTR2A) | P35363 | CHO-K1 mHTR2A beta-arrestin complementation, luminescence; percent of 30 µM serotonin response | activation, % at 7.6 µM | 0.66% of 360,000 active | AID 624169;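 active = activation above a run cutoff, the mean activation of all tested compounds plus 3 SD, cut at about 14% in these data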;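 note: 0% = plate median of compound wells and 100% = 30 µM serotonin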
TAAR1 antag: human TAAR1 antagonism; Q96RJ0; CHO RD-HGA16 TAAR1, Fluo-8 calcium fluorescence, antagonist; inhibition, % at 3 µM; 1.5% of 360,000 active; AID 624466;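 active = inhibition above a per-plate cutoff, the mean inhibition of test compounds on that plate plus 3 SD, cut at about 49% in these data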;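 note: 0% = DMSO plus EC80 beta-PEA response and 100% = DMSO alone without agonist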
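Assay system: RD-HGA16 CHO cells with stable hTAAR1 and Gα16 / Reagent: EC80 β-phenethylamine stimulus / Doses: 3 µM, single point / Timing: dye loading 75 min at 37 °C, then 30 min room temperature / Measured by: Fluo-8 intracellular calcium dye fluorescence, real-time kinetic reads / Controls: vehicle wells and EC80 agonist wells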
B2AR ag: agonists of human beta-2 adrenergic receptor inducing internalization. Am2.2-beta2AR cells, FAP receptor internalization, flow cytometry. response, % (concentration not given with the values). 0.43% of 340,000 active;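 active = response above a set limit, near 3 SD of response in nonfluorescent compounds, cut at about 42% in these data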
TAAR1 ag conf: human TAAR1 agonism, confirmed. shares compounds with TAAR1 ag. CHO RD-HGA16 TAAR1, Fluo-8 calcium fluorescence; scaled: DMSO 0%, maximal phenethylamine 100%. AID 651783. activation, % at 3 µM. 82% of 2,400 active;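 active = activation above a cutoff set at the run's mean compound activation plus 3 SD, cut at about 39% in these data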
Ga16 nonsel ag: counter-screen for TAAR1 agonists: nonselective agonists in parental cells; CHO-Ga16 parental, Fluo-8 calcium fluorescence; normalized to maximal ATP response, DMSO zero; shares compounds with TAAR1 ag; AID 651787; 50% of 2,400 active; activation, % at 3 µM;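 active = activation above the run cutoff, the mean activation over all tested wells plus 3 SD, cut at about 12% in these data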;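 note: 0% = DMSO wells and 100% = maximal ATP response on the peak over basal ratio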
TAAR1 desensitize: human TAAR1 agonist that also desensitizes the receptor | shares compounds with TAAR1 ag | CHO RD-HGA16 hTAAR1, Fluo-8 calcium, beta-PEA response inhibition | inhibition, % at 3 µM | 46% of 2,400 active;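 active = inhibition above the run cutoff, the mean inhibition of all test compounds plus 3 SD, cut at about 49% in these data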;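 note: beta-PEA stimulus applied at its EC80; loss of beta-PEA calcium signal after compound pretreatment read as receptor desensitization; 0% = DMSO with beta-PEA at EC80 and 100% = DMSO alone without agonist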
Ga16 nonsel ant: nonselective Ga16 antagonist in TAAR1 agonist counter-screen; shares compounds with TAAR1 ag; 39% of 2,400 active; inhibition, % at 3 µM; CHO-Ga16 ATP-induced calcium, Fluo-8 fluorescence;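 active = inhibition above the plate's mean compound inhibition plus 3 SD, computed per plate, cut at about 22% in these data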;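 note: 0% = EC80 ATP with DMSO and 100% = DMSO wells without ATP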
* = called active by the depositor.

What do the screens show for `CCCOc1cc(NCc2ccccc2)c2ncn(C(C)C)c2c1`?
MC4R antagonist: -1; MC4R barr agon: 1; TAAR1 ag: 61*; HTR2A ag: 1; TAAR1 antag: -1; B2AR ag: -11; TAAR1 ag conf: 41*; Ga16 nonsel ag: 18*; TAAR1 desensitize: 1; Ga16 nonsel ant: -2

How did NC(=NCCc1ccccc1)NC(=O)c1cc(Cl)ccc1O do in these assays?
MC4R antagonist: 1; MC4R barr agon: -1; TAAR1 ag: 90*; HTR2A ag: 7; TAAR1 antag: 77*; B2AR ag: -2; TAAR1 ag conf: 91*; Ga16 nonsel ag: 4; TAAR1 desensitize: 94*; Ga16 nonsel ant: 23*

What do the screens show for `OC[C@@H]1CN(Cc2ccc3c(c2)OCO3)C[C@H](n2cnc3c(N4CCCC4)ncnc32)O1`?
MC4R antagonist: 12; MC4R barr agon: 1; TAAR1 ag: 2; HTR2A ag: 0; TAAR1 antag: -16

What do the screens show for `C=CCNCCCCOc1ccc(OCc2ccccc2)cc1`?
MC4R antagonist: -6; MC4R barr agon: 2; TAAR1 ag: 53*; HTR2A ag: -3; TAAR1 antag: 22; B2AR ag: 11; TAAR1 ag conf: 70*; Ga16 nonsel ag: 15*; TAAR1 desensitize: 37; Ga16 nonsel ant: 17

Results for COc1ccc(CCNC(=O)CSc2cn(Cc3cccc(C)c3)c3ccccc23)cc1OC ?
MC4R antagonist: 13; MC4R barr agon: 0; TAAR1 ag: 0; HTR2A ag: 5; TAAR1 antag: 27; B2AR ag: 17

How did CC1(C(=O)NS(=O)(=O)c2ccc(Br)cc2)CCN1C(=O)CCC1CCCC1 (configuration not stated) do in these assays?
MC4R antagonist: 6; MC4R barr agon: 1; TAAR1 ag: 3; HTR2A ag: 4; TAAR1 antag: 17

Results for COC(=O)C1=C(C)N(Cc2cccc(C(F)(F)F)c2)C(=NCc2cc(OC)c(OC)c(OC)c2)NC1c1ccccc1 (configuration not stated) ?
TAAR1 ag: 44*; TAAR1 antag: 7; TAAR1 ag conf: 13; Ga16 nonsel ag: 11; TAAR1 desensitize: 15; Ga16 nonsel ant: 21

Results for O=C(CNC(=O)c1ccccc1C(=O)O)c1ccccc1 ?
MC4R antagonist: 6; MC4R barr agon: 1; TAAR1 ag: 71*; HTR2A ag: 1; TAAR1 antag: 30; B2AR ag: 6; TAAR1 ag conf: 78*; Ga16 nonsel ag: 6; TAAR1 desensitize: 47; Ga16 nonsel ant: 8

How did COc1ccc(-c2cc(C(=O)NCc3ccco3)c3ccccc3n2)cc1OC do in these assays?
MC4R antagonist: 3; MC4R barr agon: -2; TAAR1 ag: 9; HTR2A ag: -3; TAAR1 antag: 39; B2AR ag: 6

Results for CC(C)CC1NC(=O)c2ccccc2-n2c1nc1ccc(Cl)cc1c2=O (configuration not stated) ?
TAAR1 ag: 2; TAAR1 antag: -11

Screening data: PubChem BioAssay, several laboratories
